Rows were chosen to be rich in hits. Some 1.8% of all compounds tested hit in one or more screens of this group.
CHRM4 antagonist – human M4 muscarinic receptor antagonists, primary screen, CHO cells, Fluo-8 calcium fluorescence. CHO-hM4 cells, ACh EC80. inhibition, % at 3 µM. actives 0.73% (n = 360,000);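 active = inhibition above its plate's cutoff, the mean inhibition of sample wells plus 3 SD, cut at about 27% in these data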
Target sequence (P08173 whole entry, looked up): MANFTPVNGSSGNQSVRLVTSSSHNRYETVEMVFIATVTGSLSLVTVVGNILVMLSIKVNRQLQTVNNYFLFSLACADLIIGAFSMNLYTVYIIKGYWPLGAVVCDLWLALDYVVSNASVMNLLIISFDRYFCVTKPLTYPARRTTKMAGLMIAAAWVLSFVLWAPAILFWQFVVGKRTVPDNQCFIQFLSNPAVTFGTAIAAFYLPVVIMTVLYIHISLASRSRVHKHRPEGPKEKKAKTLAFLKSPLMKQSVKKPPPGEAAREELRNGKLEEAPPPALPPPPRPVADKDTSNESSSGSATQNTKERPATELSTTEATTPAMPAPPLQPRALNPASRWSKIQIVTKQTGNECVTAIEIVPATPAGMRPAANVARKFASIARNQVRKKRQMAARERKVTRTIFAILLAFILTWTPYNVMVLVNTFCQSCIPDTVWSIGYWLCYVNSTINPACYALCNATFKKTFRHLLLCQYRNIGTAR
CHRM5 agonist – human M5 muscarinic receptor agonists, primary screen, CHO-K1 cells, Fluo-8 calcium fluorescence. CHO-K1 hM5 cells; 0% DMSO wells, 100% maximal acetylcholine response. activation, % at 3 µM. actives 0.19% (n = 360,000). AID 624037, 2012;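 active = activation above the run's mean over test compounds plus 3 SD, cut at about 23% in these data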;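 note: signal is peak over basal fluorescence ratio across the kinetic read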
M5 antag – human M5 muscarinic receptor antagonists, primary screen, CHO cells, Fluo-8 calcium fluorescence; Muscarinic acetylcholine receptor M5 (Homo sapiens), P08912; CHO-hM5 cells, ACh EC80; inhibition, % at 3 µM; actives 0.59% (n = 360,000); AID 624040, 2012;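 active = inhibition above a per-plate cutoff, the mean of that plate's test compounds plus 3 SD, cut at about 27% in these data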
CHRM4 PAM – human M4 muscarinic receptor positive allosteric modulators, primary screen, CHO-K1 cells, Fluo-8 calcium fluorescence; Muscarinic acetylcholine receptor M4 (Homo sapiens), P08173; CHO-K1 hM4/Gqi5, ACh EC20; 0% = ACh EC20, 100% = maximal ACh; activation, % at 3 µM; actives 0.4% (n = 360,000); AID 624126, 2012;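 active = activation above its plate's cutoff, the mean activation of sample wells plus 3 SD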
M5 PAM – human M5 muscarinic receptor positive allosteric modulators, primary screen, CHO-K1 cells, Fluo-8 calcium fluorescence; Muscarinic acetylcholine receptor M5 (Homo sapiens), P08912; activation, % at 3 µM; actives 0.3% (n = 360,000); CHO-K1 hM5, ACh EC20 PAM; 0% = ACh EC20, 100% = ACh EC100;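 active = activation above the run cutoff, the mean activation of all test compounds plus 3 SD, cut at about 18% in these data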
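System: CHO-K1 hM5 cells. Reagent: acetylcholine, EC20 level. Compound dosing: single dose, 3 µM nominal final test concentration. Timing: Post-acetylcholine fluorescence recording 140 s. Detection: Fluo-8 calcium fluorescence. Read-out: % activation, ACh-normalized. Benchmarks: ACh EC20 and EC100 wells. Repeats: singlicate, one well per test compound.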
M4 ag – human M4 muscarinic receptor agonists, primary screen, CHO-K1 cells, Fluo-8 calcium fluorescence | Muscarinic acetylcholine receptor M4 (Homo sapiens), P08173 | CHO-K1 hM4/Gqi5; vehicle 0%, full acetylcholine response 100% | activation, % at 3 µM | actives 0.14% (n = 360,000);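 active = activation above the run mean over all test wells plus 3 SD, cut at about 32% in these data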;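 note: peak over basal fluorescence ratio per well then scaled between controls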
Hits are given with their value.

Screening Cc1cc(C)c2c(N)c(C(=O)NC3CCCC3)sc2n1 returned CHRM4 antagonist 61, CHRM5 agonist inactive, M5 antag inactive, CHRM4 PAM 52, M5 PAM inactive and M4 ag 36.
Screening COc1ccc(C(=O)Nc2ccccc2C(=O)N2CCOCC2)cc1OC returned CHRM4 antagonist inactive, CHRM5 agonist inactive, M5 antag inactive, CHRM4 PAM inactive, M5 PAM inactive and M4 ag inactive.
For O=C(NCC(c1cccs1)N1CCOCC1)c1ccccc1NS(=O)(=O)c1ccc(Cl)c([N+](=O)[O-])c1 (stereo unspecified) the results were CHRM4 antagonist inactive, CHRM5 agonist inactive, M5 antag 43, CHRM4 PAM inactive, M5 PAM inactive and M4 ag inactive.
CCOc1ccccc1Oc1c(C)oc2c(CN3CCN(CCO)CC3)c(O)ccc2c1=O was read as CHRM4 antagonist inactive, CHRM5 agonist inactive, M5 antag inactive, CHRM4 PAM inactive, M5 PAM inactive and M4 ag inactive.
Screening CC(=O)OCCNc1cc(Sc2nc3ccccc3[nH]2)c2nonc2c1[N+](=O)[O-] returned CHRM4 antagonist 40.8, CHRM5 agonist inactive, M5 antag inactive, CHRM4 PAM inactive, M5 PAM inactive and M4 ag inactive.
Screening COc1ccccc1CNC(=O)CS(=O)(=O)Cc1ccccc1 returned CHRM4 antagonist inactive, CHRM5 agonist inactive, M5 antag inactive, CHRM4 PAM inactive, M5 PAM inactive and M4 ag inactive.
Cc1cccc(C(=O)NC(=S)NNC(=O)c2ccccc2Cl)c1 was read as CHRM4 antagonist inactive, CHRM5 agonist 46, M5 antag inactive, CHRM4 PAM inactive, M5 PAM inactive and M4 ag 40.
`O=C(CSc1n[nH]c(=O)n1-c1cccnc1)N1CCOCC1` gave CHRM4 antagonist inactive, CHRM5 agonist inactive, M5 antag inactive, CHRM4 PAM inactive, M5 PAM 20 and M4 ag inactive.
COc1cc([N+](=O)[O-])cc(/C=C2/SC(=S)N(Cc3ccccc3)C2=O)c1O was read as CHRM4 antagonist inactive, CHRM5 agonist inactive, M5 antag inactive, CHRM4 PAM inactive, M5 PAM inactive and M4 ag 32.2.
Screening COCCN(C(=O)COC(=O)c1ccccc1Oc1ccccc1)c1c(N)n(Cc2ccccc2)c(=O)[nH]c1=O returned CHRM4 antagonist inactive, CHRM5 agonist inactive, M5 antag inactive, CHRM4 PAM inactive, M5 PAM inactive and M4 ag inactive.
`CC(=O)Nc1ccc(NC(=O)C(C)OC(=O)CSCc2cccc(Cl)c2)cc1` (stereo unspecified) gave CHRM4 antagonist inactive, CHRM5 agonist inactive, M5 antag inactive, CHRM4 PAM inactive, M5 PAM inactive and M4 ag inactive.
CC(C)C(NC(=O)c1c(F)cccc1F)C(=O)N1CCN(S(=O)(=O)c2ccc(F)cc2)CC1 (stereo unspecified) was read as CHRM4 antagonist inactive, CHRM5 agonist inactive, M5 antag inactive, CHRM4 PAM inactive, M5 PAM inactive and M4 ag inactive.
CN(C(=O)COC(=O)c1ccc2c(c1)OCCO2)C1CCCCC1 was read as CHRM4 antagonist inactive, CHRM5 agonist inactive, M5 antag inactive, CHRM4 PAM inactive, M5 PAM inactive and M4 ag inactive.
For O=C(Nc1c(C(=O)C2CC2)oc2ccccc12)c1ccc(Cl)cc1 the results were CHRM4 antagonist inactive, CHRM5 agonist inactive, M5 antag inactive, CHRM4 PAM 25.6, M5 PAM inactive and M4 ag inactive.
N#C/C(=C/c1ccccc1)C(=O)NCc1ccccc1 was read as CHRM4 antagonist inactive, CHRM5 agonist inactive, M5 antag inactive, CHRM4 PAM inactive, M5 PAM inactive and M4 ag inactive.
Screening COc1ccc(N2C(=S)NC3CS(=O)(=O)CC32)cc1 (stereo unspecified) returned CHRM4 antagonist 28, CHRM5 agonist inactive, M5 antag inactive, CHRM4 PAM inactive, M5 PAM inactive and M4 ag inactive.
For CCOc1cc(/C=C2/SC(=S)N(Cc3ccccc3)C2=O)ccc1O the results were CHRM4 antagonist inactive, CHRM5 agonist 42.2, M5 antag inactive, CHRM4 PAM inactive, M5 PAM inactive and M4 ag inactive.
Screening COC(=O)CCc1c(C)[nH]c(=S)[nH]c1=O returned CHRM4 antagonist inactive, CHRM5 agonist inactive, M5 antag inactive, CHRM4 PAM inactive, M5 PAM inactive and M4 ag inactive.
`CN(CC(=O)Nc1ccc(F)cc1)C(=O)COC(=O)c1cccc(N(C)C)c1` gave CHRM4 antagonist inactive, CHRM5 agonist inactive, M5 antag inactive, CHRM4 PAM inactive, M5 PAM inactive and M4 ag inactive.
CCSc1nnc(NC(=O)NC(C)(C(F)(F)F)C(F)(F)F)s1 was read as CHRM4 antagonist inactive, CHRM5 agonist inactive, M5 antag inactive, CHRM4 PAM inactive, M5 PAM inactive and M4 ag inactive.
Screening CC1(C(=O)NS(=O)(=O)c2ccc(Br)cc2)CCN1C(=O)C1CCCCC1 (stereo unspecified) returned CHRM4 antagonist inactive, CHRM5 agonist inactive, M5 antag inactive, CHRM4 PAM inactive, M5 PAM inactive and M4 ag inactive.
For O=C(COC(=O)CCc1ccc(S(=O)(=O)N2CCOCC2)cc1)NCc1ccccc1Cl the results were CHRM4 antagonist inactive, CHRM5 agonist inactive, M5 antag inactive, CHRM4 PAM inactive, M5 PAM inactive and M4 ag inactive.
For CCCCCCCCCCOC(=O)Cn1c(COc2ccc(Cl)cc2)[n+](C)c2ccccc21 the results were CHRM4 antagonist inactive, CHRM5 agonist inactive, M5 antag inactive, CHRM4 PAM inactive, M5 PAM inactive and M4 ag inactive.
Screening COc1ccc(NC(=O)c2cccnc2Nc2ccc(OC)cc2)cc1 returned CHRM4 antagonist 52, CHRM5 agonist inactive, M5 antag inactive, CHRM4 PAM inactive, M5 PAM inactive and M4 ag inactive.
Screening COc1cccc(C(c2nnnn2C2CCCCC2)N2CCN(C/C=C/c3ccccc3)CC2)c1OC (stereo unspecified) returned CHRM4 antagonist 29, CHRM5 agonist inactive, M5 antag 41, CHRM4 PAM inactive, M5 PAM inactive and M4 ag inactive.
Screening CCN(c1ccccc1)S(=O)(=O)c1ccc(C(=O)N(C)CCc2ccc(OC)c(OC)c2)cc1 returned CHRM4 antagonist inactive, CHRM5 agonist inactive, M5 antag inactive, CHRM4 PAM inactive, M5 PAM inactive and M4 ag inactive.
For O=C(c1ccccc1)c1cc(Cl)ccc1N1C(=O)C=CC1=O the results were CHRM4 antagonist 34.5, CHRM5 agonist inactive, M5 antag inactive, CHRM4 PAM inactive, M5 PAM inactive and M4 ag inactive.
